The values that follow come from ChEMBL document CHEMBL2375275, “Design and synthesis of novel chromenone derivatives as interleukin-5 inhibitors” (Bioorg Med Chem, 2013).

This experiment addresses T1, Interleukin-5 (Mus musculus) (UniProt P04401).
T1 sequence (whole entry): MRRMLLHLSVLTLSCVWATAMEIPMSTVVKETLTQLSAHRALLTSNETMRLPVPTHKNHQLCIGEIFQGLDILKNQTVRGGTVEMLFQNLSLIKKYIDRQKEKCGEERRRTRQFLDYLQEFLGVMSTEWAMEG
Briefly: Inhibition interleukin-5 in mouse Y16 cells at 30 uM after 48 hrs by WST-1 assay. It is filed as cell-based. The method, boiled down:
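IL-5-dependent pro-B Y16 cells stimulated with 3 U/mL mIL-5 and incubated 48 h with or without sample; cell metabolism read by WST-1 as proliferation index.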
(Formazan colour is commonly taken as a measure of viable cells.)
As a reminder, the inhibition is the change of the read-out against control, counted positive when it falls. A low value points to little suppression. `O=C(CCc1coc2cccc(OCC3CCCCC3)c2c1=O)c1ccc(Cl)c(Cl)c1`: the inhibition is 68%. Compound `N#Cc1ccc(C(O)CCc2coc3cccc(OCC4CCCCC4)c3c2=O)cc1` (centres undefined) displayed an inhibition of 94%. The compound `CC(C)(C)c1ccc(C(=O)CCc2coc3cccc(OCC4CCCCC4)c3c2=O)cc1` displayed an inhibition of 6.7%. Regarding `O=C(CCC1COc2cccc(OCC3CCCCC3)c2C1=O)c1ccc(Cl)c(Cl)c1` (centres undefined), the inhibition is 40%. In turn, `COc1ccc(C(O)CCc2coc3cccc(OCC4CCCCC4)c3c2=O)cc1` (centres undefined) came in with an inhibition of 94%.

In turn, `O=C(CCc1coc2cccc(OCC3CCCCC3)c2c1=O)c1ccc2ccccc2c1` gave an inhibition of 10%. As to `N#Cc1ccc(C(=O)CCc2coc3cccc(OCC4CCCCC4)c3c2=O)cc1`, the inhibition came out at 93%. For `O=c1c(CCC(O)c2ccc(F)cc2)coc2cccc(OCC3CCCCC3)c12` (centres undefined), the inhibition is 94%. In the case of `O=c1c(CCC(O)c2ccc(C(F)(F)F)cc2)coc2cccc(OCC3CCCCC3)c12` (centres undefined), the inhibition was 55%.

`COc1ccc(C(=O)CCc2coc3cccc(OCC4CCCCC4)c3c2=O)cc1`: the inhibition was found to be 91%.

Consider `O=c1c(CCC(O)c2ccc(O)cc2)coc2cccc(OCC3CCCCC3)c12` (centres undefined), for which the inhibition was determined as 94%. On to `O=C(CCc1coc2cccc(OCC3CCCCC3)c2c1=O)c1ccc(C(F)(F)F)cc1`, for which the inhibition worked out at 5.3%. Compound `Cc1ccc(C(O)CCc2coc3cccc(OCC4CCCCC4)c3c2=O)cc1` (centres undefined) returned an inhibition of 13.5%. Next, `COc1ccc(C(=O)CCC2COc3cccc(OCC4CCCCC4)c3C2=O)cc1` (centres undefined): 34%; `O=C(CCc1coc2cccc(OCC3CCCCC3)c2c1=O)c1ccccc1`: 12.3%; `O=c1c(CCC(O)c2ccc(Cl)cc2)coc2cccc(OCC3CCCCC3)c12` (centres undefined): 94%. Next, `CC(C)(C)c1ccc(C(O)CCc2coc3cccc(OCC4CCCCC4)c3c2=O)cc1` (centres undefined): 6.6%; `Cc1ccc(C(=O)CCc2coc3cccc(OCC4CCCCC4)c3c2=O)cc1`: 70%. Under `O=C(CCc1coc2cccc(OCC3CCCCC3)c2c1=O)c1ccc(Cl)cc1` stands 94%; under `O=C(CCc1coc2cccc(OCC3CCCCC3)c2c1=O)c1ccc(O)cc1`, 80%; under `O=C(CCc1coc2cccc(OCC3CCCCC3)c2c1=O)c1ccc(F)cc1`, 93%. Compound `O=c1c(CCC(O)c2ccc3ccccc3c2)coc2cccc(OCC3CCCCC3)c12` (centres undefined) had an inhibition of 86%. On to `O=c1c(CCC(O)c2ccc(Cl)c(Cl)c2)coc2cccc(OCC3CCCCC3)c12` (centres undefined), for which the inhibition was 94%.

Compound `O=c1c(CCC(O)c2ccccc2)coc2cccc(OCC3CCCCC3)c12` (centres undefined) showed an inhibition of 94%.
